UCH37 DUB inh: human UCH37 deubiquitinating enzyme inhibition; inhibition, % (concentration not given with the values); hit rate 0.33% among 330,000; purified proteasome/UCH37, Ub-AMC cleavage fluorescence; Q9Y5K5;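 active means mean inhibition over replicate wells above about 20%, limit read from the data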;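 further: 0% = compound-free wells with enzyme and 100% = wells lacking proteasome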
Target sequence (Q9Y5K5 whole entry, looked up): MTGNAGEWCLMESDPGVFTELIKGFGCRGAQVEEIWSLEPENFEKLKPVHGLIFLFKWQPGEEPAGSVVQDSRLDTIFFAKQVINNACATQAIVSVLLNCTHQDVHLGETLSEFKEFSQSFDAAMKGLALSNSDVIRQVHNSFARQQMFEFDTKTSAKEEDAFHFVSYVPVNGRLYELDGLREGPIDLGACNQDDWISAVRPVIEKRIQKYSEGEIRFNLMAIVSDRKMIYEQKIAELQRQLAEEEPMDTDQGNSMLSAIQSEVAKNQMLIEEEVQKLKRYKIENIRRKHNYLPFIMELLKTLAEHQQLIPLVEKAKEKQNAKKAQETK
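Assay system: Proteasome-bound UCH37. Buffer or medium: pH 7.4 Tris-HCl (50 mM) with ovalbumin, ATP-MgCl2, DTT. Incubation: 30 min preincubation with enzyme, 25 min cleavage at room temperature. Measured by: fluorescence, ex 355 nm, em 460 nm. Read-out basis: percent inhibition. Control set: wells without proteasome as full block, compound-free enzyme plus substrate as uninhibited.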
MIN6 prolif: inducers of beta-cell replication in MIN6 cells | MIN6 cells proliferation, ATPlite luminescence, 48 h; cells starved in 0.2% serum; 100% = growth in 10% serum | proliferation, % at 10 µM | hit rate 0.29% among 330,000 | AID 2380;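 active means compounds whose signal lies at least 3.5 SD above the mean of all wells on their plate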;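 further: 0% = DMSO-treated cells in low-serum medium and 100% = 10% serum control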
Rce1 inh: inhibitors of yeast Ras-converting enzyme | Q03530 | yeast membranes, quenched prenylated peptide cleavage fluorescence | calls only | hit rate 0.27% among 290,000 | AID 2563;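 active means fall in fluorescence gain of 50% or more versus controls, with final raw signal at or below 3038400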;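 further: plate controls were neutral control wells for no effect and wells lacking membranes for full effect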
Target sequence (Q03530 whole entry, looked up): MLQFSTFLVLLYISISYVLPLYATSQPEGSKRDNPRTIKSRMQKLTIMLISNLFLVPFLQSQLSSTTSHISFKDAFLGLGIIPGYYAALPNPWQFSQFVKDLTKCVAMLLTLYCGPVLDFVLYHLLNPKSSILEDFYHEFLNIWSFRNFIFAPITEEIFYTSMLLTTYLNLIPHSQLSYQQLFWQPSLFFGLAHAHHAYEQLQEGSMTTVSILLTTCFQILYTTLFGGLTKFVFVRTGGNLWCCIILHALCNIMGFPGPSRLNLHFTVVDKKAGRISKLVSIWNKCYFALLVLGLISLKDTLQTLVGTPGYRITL
Yeast superoxide: yeast age-related superoxide inhibition as caloric restriction mimetic; S. cerevisiae aged cells, superoxide DHE fluorescence; hits give low values; superoxide response (% of plate mean), % at 10 µM; hit rate 0.18% among 330,000; AID 2690;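 active means superoxide response under a set limit, about three screen SD below normal, cut at about 65% in these data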;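 further: yeast aged for seven days with compound at 30 °C before DHE staining; 100% = average MFI of all compound-treated wells on the plate with controls excluded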
PG9 binder: binds the HIV-1 gp120 antibody PG9. TR-FRET gp120-PG9 antibody binding. inhibition, % at 6.7 µM. hit rate 0.43% among 360,000; in the data active means inhibition above about 8.5%
Rev-erbA mod: Rev-erb alpha (human) modulation | hit rate 0.79% among 370,000 | activity, % at 10 µM | Rev-erbα–FITC-DNA binding, fluorescence polarization, 90 min | P20393;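 active means activity above about 14%, limit read from the data; passing the limit was not always enough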;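 further: 0% = DMSO wells with 35 nM protein and 100% = DMSO wells with 750 nM protein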
PG9 binder conf: PG9 antibody binding, confirmed; shares compounds with PG9 binder; TR-FRET PG9 antibody binding, biochemical; inhibition, % at 6.7 µM; hit rate 90% among 1,500; AID 651571; in the data active means inhibition above about 9%
PGV04 Ab binding: PGV04 control antibody binding, counter-screen; shares compounds with PG9 binder; inhibition, % at 6.7 µM; hit rate 95% among 1,500; TR-FRET PGV04 antibody-gp120 binding, biochemical; in the data active means inhibition above about 9.5%
PG9 binder DR: small molecules binding HIV-1 gp120 antibody PG9; AID 651848; TR-FRET PG9 antibody-gp120 binding inhibition; IC50, µM; shares compounds with PG9 binder; 95 tested, under 10 active; in the data active means IC50 below about 10 µM
PGV04 binding DR: counter-screen for PG9 binders: binding to control antibody PGV04; shares compounds with PG9 binder; TR-FRET binding to control antibody PGV04; IC50, µM; hit rate 20% among 95; AID 651937
PG126 binding DR: counter-screen for PG9 binders: binding to control antibody PG126; IC50, µM; shares compounds with PG9 binder; AID 651939; hit rate 20% among 95; TR-FRET binding to antibody PG126, counterscreen
Starred values were filed as active, the others as inactive; i = inactive; / = no result shown. Compounds with a hit are over-represented: about 1.9% of the library has one in this group of screens. Unless noted, no stated cut-off is given here; in the data, active means IC50 below about 9 µM; inactive means the rest.

SMILES | UCH37 DUB inh | MIN6 prolif | Rce1 inh | Yeast superoxide | PG9 binder | Rev-erbA mod | PG9 binder conf | PGV04 Ab binding | others
CCC(C)(C)NC(=S)Nc1ccc(-c2nc3ccc(C)cc3s2)cc1 | -14 | -6 | i | 75 | 11* | -5 | 10* | 24*
O=C(CCCCCn1c(=S)[nH]c2cc3c(cc2c1=O)OCO3)NCCc1ccccc1 | 1 | -1 | i | 114 | 20* | 18 | 17* | 24*
COc1ccc(OC)c(S(=O)(=O)Nc2ccc(C(C)=O)cc2)c1 | 5 | 2 | i | 105 | 8.6* | -2 | 21* | 19* | PG9 binder DR=>67;PGV04 binding DR=>67;PG126 binding DR=>67
CCN(CC)CCCOC(=O)C1(c2ccccc2)CCCC1 | 4 | 1 | i | 99 | -1 | -1 | / | /
Cc1cccc(N(C)S(=O)(=O)c2ccc3[nH]cc(C(=O)N4CCOCC4)c(=O)c3c2)c1 | -7 | 0 | i | 102 | 4 | -1 | / | /
Clc1ccc2c(NN=Cc3ccccc3Br)ccnc2c1 | -6 | / | / | / | / | / | / | /
CCCCn1nnc(NC(=O)c2sc3cc(Cl)ccc3c2Cl)n1 | 0 | -3 | i | 91 | 14* | -3 | 26* | 36*
O=C(CSc1nnc2ccccn12)Nc1cccc(-c2nc3ccccc3s2)c1 | / | 0 | i | 141 | 8.9* | 20 | 13* | 25*
CCOC(=O)c1c(C)[nH]c(C(=O)COC(=O)c2ccc(F)c(S(=O)(=O)N3CCOCC3)c2)c1C | 4 | 1 | i | 102 | 17* | 16 | 29* | 40*
CN(C)/C=C/C(=O)c1ccc(Cl)cc1 | 15 | -2 | i | 93 | 0 | 1 | / | /
O=c1c2oc3ccccc3c2[nH]c(=S)n1-c1ccc(F)cc1 | 7 | -1 | i | 95 | 10* | -6 | 12* | 12*
COc1ccc(/C=N/NC(=O)c2ccncc2)c(OC)c1 | / | -3 | i | 97 | -1 | 1 | / | /
CCCC1=Nc2cc(C(=O)NCCCN3CCOCC3)ccc2Sc2ccccc21 | 3 | -2 | i | 111 | 12* | 4 | 11* | 15*
CC(C)Oc1ccc(C(=O)Nc2ccc(NC(=O)c3ccco3)c(Cl)c2)cc1 | -3 | -1 | i | 123 | 11* | 8 | 16* | 23*
CC(CC(=O)NCc1ccc(Cl)cc1)=NNC(=O)COc1ccc(C)cc1Br | 3 | / | / | / | / | / | / | /
O=C(CCc1nc2ccccc2c(=O)[nH]1)OCc1ccc(-c2ccccc2)cc1 | 2 | -2 | i | 102 | 9.3* | 16 | 17* | 24*
COc1ccc(-c2cc3c(=O)n(CC(=O)NCc4cccnc4)ncn3n2)cc1 | -7 | -6 | i | 94 | 0 | -4 | / | /
CC(=O)c1ccc(S(=O)(=O)Nc2ccc(-n3cnnn3)cc2)cc1 | 3 | 2 | / | 96 | 0 | -6 | / | /
CN(C(=O)c1ccc(NC(=O)Cc2cccc(NC(=O)C3CCN(C(=O)C4CCCCC4)CC3)c2)cc1)C1CC1 | / | / | / | / | -3 | 3 | / | /
COc1ccc(-c2cc3nc(NCc4ccc(C)cc4C)n(C)c(=O)c3s2)cc1OC | / | / | / | / | 13* | 12 | 13* | 20*
CCn1c(=S)[nH]c2scc(-c3cccs3)c2c1=O | 8 | / | i | / | 11* | -6 | 6 | 11*
CCOC(=O)c1sc(=S)[nH]c1C | / | / | / | / | 19* | 1 | 11* | 9 | PG9 binder DR=i;PGV04 binding DR=i;PG126 binding DR=i
CSc1ncccc1C(=O)OCc1ccc(C#N)cc1 | 3 | 2 | i | 118 | 9.8* | 2 | 15* | 20*
COc1ccc2cc(CN(CC3COCCO3)S(=O)(=O)c3ccc(Cl)cc3)c(=O)[nH]c2c1 (stereo not given) | -1 | -2 | i | 100 | 24* | 2 | 26* | 31*
CC(Cn1nc([N+](=O)[O-])cc1C)=NNC(=O)c1cccc(Br)c1 | 2 | / | / | / | / | / | / | /
SMILES | UCH37 DUB inh | MIN6 prolif | Rce1 inh | Yeast superoxide | PG9 binder | Rev-erbA mod | PG9 binder conf | PGV04 Ab binding | others
COc1cccc(N2C(=NC(=O)c3ccccc3)SC3CS(=O)(=O)CC32)c1 (stereo not given) | 2 | -1 | i | 93 | 11* | 9 | 10* | 14*
N#Cc1cn(-c2ccccc2)nc1-c1ccc2c(c1)OCCO2 | -2 | -1 | i | 91 | 24* | 21 | 20* | 28*
Cc1ccc(C(=O)C2=C(O)C(=O)N(CCCN3CCOCC3)C23C(=O)N(C)c2ccccc23)o1 (stereo not given) | 6 | -1 | i | 90 | 9.1* | -5 | 19* | 23*
Cc1cc([N+](=O)[O-])nn1CC(=O)NN=Cc1ccccc1Br | 4 | / | / | / | / | / | / | /
Cc1noc2ncnc(SCc3ccc(C(F)(F)F)cc3)c12 | 5 | -4 | i | 102 | -4 | 0 | / | /
Cc1ccc(C=Nn2cnc3sc4c(c3c2=O)CCCC4)o1 | 5 | / | / | / | / | / | / | /
COCCCN1C(=O)C(=O)/C(=C(/O)c2ccc(OC(C)C)cc2)C1c1cccnc1 (stereo not given) | 3 | 1 | i | 97 | 10* | 0 | 14* | 19*
O=C(CSc1nnc(NC(=O)c2cccc(F)c2)s1)NC1CCCC1 | -8 | -3 | i | 91 | 0 | -2 | / | /
COc1ccc(C=c2sc3nc(=O)c(C)nn3c2=O)c(OC)c1 | 2 | / | / | / | / | / | / | /
COc1cccc(C=NNC(=O)CCCC(=O)Nc2ccc(Br)cc2)c1 | 4 | / | / | / | / | / | / | /
COc1ccccc1OCC(=O)Nc1cccc(-c2nnc(-c3ccco3)o2)c1 | 1 | 4 | i | 98 | 0 | 6 | / | /
COC(=O)c1sc(NC(=O)c2ccncc2)nc1C | 13 | -3 | i | 94 | -1 | -4 | / | /
Cc1ccc(NC(=O)Cn2cc(S(=O)(=O)c3ccc(F)cc3)c(=O)c3cc(F)ccc32)cc1 | -2 | -3 | i | 95 | 24* | 10 | 38* | 44*
COc1ccc(C=NNC(=O)c2c(C)n(C)c3ccc(OC)cc23)c(OC)c1 | 7 | / | / | / | / | / | / | /
CCN1C(=O)C2(C(C(=O)c3cc4ccccc4o3)=C(O)C(=O)N2CCCN(C)C)c2ccccc21 (stereo not given) | 7 | -2 | i | 92 | / | / | / | /
CCOc1ccc(Nc2nc3c(C)cccc3cc2C#N)cc1 | -2 | -1 | i | 94 | 12* | 10 | 15* | 26*

Compound activity (PubChem BioAssay)
